Data on six compounds can be found in ChEMBL document CHEMBL1128270 (J Med Chem, 1995).

The target of assay [1] is T1, D(2) dopamine receptor (Rattus norvegicus, UniProt P61169). The assay can be described thus: The compound was evaluated for the binding affinity towards Dopamine receptor D2 binding site using [3H]spiroperidol. An outline of the steps: (§1)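 IC50 came from 7–9 drug concentrations in triplicate, over 2–4 independent experiments, analysed with EBDA. Specific binding exceeded 75% of total.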
T1 sequence (P61169 whole entry): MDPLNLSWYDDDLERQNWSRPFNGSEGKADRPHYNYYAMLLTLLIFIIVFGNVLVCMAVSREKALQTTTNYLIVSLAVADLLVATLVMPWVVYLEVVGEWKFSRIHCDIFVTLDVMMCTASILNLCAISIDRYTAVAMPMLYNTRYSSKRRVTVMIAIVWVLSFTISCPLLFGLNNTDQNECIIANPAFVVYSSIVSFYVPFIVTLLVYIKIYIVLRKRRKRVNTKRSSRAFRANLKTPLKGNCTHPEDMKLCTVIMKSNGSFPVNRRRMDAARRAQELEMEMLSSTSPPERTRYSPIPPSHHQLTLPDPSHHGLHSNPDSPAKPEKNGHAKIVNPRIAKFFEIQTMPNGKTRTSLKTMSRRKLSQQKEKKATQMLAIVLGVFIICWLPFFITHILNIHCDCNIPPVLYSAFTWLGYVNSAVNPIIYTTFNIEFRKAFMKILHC

In assay [2] the target is T2, 5-hydroxytryptamine receptor 1A (Rattus norvegicus, UniProt P19327).
T2 sequence (P19327 whole entry): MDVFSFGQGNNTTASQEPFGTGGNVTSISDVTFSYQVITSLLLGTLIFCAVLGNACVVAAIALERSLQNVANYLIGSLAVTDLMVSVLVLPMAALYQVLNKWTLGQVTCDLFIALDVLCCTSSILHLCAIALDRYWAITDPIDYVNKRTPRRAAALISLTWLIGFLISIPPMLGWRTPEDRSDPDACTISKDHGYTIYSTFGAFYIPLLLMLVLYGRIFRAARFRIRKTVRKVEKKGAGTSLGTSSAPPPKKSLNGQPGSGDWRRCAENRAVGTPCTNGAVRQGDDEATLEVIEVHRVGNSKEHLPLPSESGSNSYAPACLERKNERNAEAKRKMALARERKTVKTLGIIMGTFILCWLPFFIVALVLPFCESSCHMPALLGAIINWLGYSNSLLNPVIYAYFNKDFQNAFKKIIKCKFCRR
The assay can be described thus: In vitro binding affinity measured on serotonin 5-hydroxytryptamine 1A receptor using [3H]8-OH-DPAT as radioligand.

Assay [3] in a line: Selectivity as the ratio of IC50 value against alpha-1 receptor to that of 5-hydroxytryptamine 1A receptor. An outline of the steps: (§2)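 Ratio of the α1 IC50 to the 5-HT1A IC50 ([3H]-8-OH-DPAT, rat cortex). For α1, male Sprague-Dawley rat cortex membranes were prepared in 50 mM Tris-HCl pH 7.7 with 10 μM pargyline and 0.1% ascorbate.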
The target of assay [4] is T3, Adrenergic receptor alpha-1 (Rattus norvegicus, UniProt P15823+P23944+P43140).
T3 sequence (P15823 whole entry): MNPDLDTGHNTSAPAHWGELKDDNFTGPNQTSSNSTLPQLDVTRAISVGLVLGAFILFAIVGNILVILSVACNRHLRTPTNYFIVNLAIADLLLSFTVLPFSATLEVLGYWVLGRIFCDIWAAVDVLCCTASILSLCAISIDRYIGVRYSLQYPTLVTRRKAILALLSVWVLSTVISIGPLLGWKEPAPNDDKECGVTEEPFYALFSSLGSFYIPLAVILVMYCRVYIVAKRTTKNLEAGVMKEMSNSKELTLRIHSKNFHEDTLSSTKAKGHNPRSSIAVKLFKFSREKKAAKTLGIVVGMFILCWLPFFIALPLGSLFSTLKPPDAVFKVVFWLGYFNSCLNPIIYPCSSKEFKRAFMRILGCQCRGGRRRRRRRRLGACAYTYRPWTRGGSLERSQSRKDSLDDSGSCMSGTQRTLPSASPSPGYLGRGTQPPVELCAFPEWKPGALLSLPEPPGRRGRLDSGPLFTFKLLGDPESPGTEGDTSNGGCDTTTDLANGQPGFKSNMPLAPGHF
T3 sequence (P23944 whole entry): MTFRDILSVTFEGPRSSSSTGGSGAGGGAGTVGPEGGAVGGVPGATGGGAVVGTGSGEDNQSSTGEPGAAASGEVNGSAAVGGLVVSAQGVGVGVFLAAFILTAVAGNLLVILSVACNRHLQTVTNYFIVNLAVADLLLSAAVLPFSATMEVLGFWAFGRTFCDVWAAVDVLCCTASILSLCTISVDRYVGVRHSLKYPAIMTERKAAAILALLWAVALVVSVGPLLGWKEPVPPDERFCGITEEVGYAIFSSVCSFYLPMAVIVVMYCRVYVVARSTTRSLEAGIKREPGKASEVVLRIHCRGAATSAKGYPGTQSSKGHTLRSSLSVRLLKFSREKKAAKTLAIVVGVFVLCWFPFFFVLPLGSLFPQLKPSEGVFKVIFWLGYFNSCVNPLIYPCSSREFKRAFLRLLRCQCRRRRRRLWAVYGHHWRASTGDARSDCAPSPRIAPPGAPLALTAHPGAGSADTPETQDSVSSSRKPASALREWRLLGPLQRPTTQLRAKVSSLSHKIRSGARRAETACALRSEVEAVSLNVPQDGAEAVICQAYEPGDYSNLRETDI
T3 sequence (P43140 whole entry): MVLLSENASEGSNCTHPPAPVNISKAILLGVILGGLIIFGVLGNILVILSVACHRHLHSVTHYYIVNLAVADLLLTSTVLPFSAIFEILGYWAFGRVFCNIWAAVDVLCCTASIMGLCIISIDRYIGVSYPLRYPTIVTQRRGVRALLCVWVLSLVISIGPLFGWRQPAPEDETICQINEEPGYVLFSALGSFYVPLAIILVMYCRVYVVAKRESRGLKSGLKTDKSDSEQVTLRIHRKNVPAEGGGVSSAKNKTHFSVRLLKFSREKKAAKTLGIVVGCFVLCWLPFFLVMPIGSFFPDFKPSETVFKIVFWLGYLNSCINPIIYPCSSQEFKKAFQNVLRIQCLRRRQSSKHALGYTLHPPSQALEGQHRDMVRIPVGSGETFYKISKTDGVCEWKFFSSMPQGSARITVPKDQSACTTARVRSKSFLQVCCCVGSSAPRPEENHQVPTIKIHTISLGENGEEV
The assay can be described thus: In vitro binding affinity measured on alpha-1 adrenergic receptor using [3H]prazosin as radioligand. Format: protein assay.

The subject of assay [5] is Dopamine D2 receptor and serotonin 1a receptor (Rattus norvegicus). The assay can be described thus: Selectivity as the ratio of IC50 value against D-2 receptor to that of 5-hydroxytryptamine 1A receptor.
Assay [6] in a line: Selectivity ratio of IC50 value against D-2 receptor to that of 5-HT1A receptor. An outline of the steps:
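Ratio of the D-2 IC50 to the 5-HT1A IC50. […] Each IC50 came from 7–9 concentrations in triplicate over 2–4 experiments (EBDA).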

Assay [7] addresses Serotonin 2 (5-HT2) receptor (Rattus norvegicus, UniProt P30994+P08909+P14842). The assay can be described thus: In vitro binding affinity measured on serotonin 5-hydroxytryptamine 2 receptor using [3H]ketanserin as radioligand. Type of assay: protein assay.
The target of assay [8] is Serotonin 1a (5-HT1a) receptor/Adrenergic receptor alpha-1 (Rattus norvegicus) (UniProt P15823+P23944+P43140+P19327). The assay can be described thus: Selectivity ratio of IC50 value against alpha-1 receptor to that of 5-HT1A receptor. Format: protein assay. Summed up: as §2
The target of assay [9] is T1, D(2) dopamine receptor. The assay can be described thus: In vitro binding affinity measured on dopamine receptor D2 using [3H]spiroperidol as radioligand. An outline of the steps:
as §1

The species named for the next assay is Cavia porcellus. The assay can be described thus: Selectivity as the ratio of IC50 value against sigma receptor to that of 5-HT1A receptor. Summed up:
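Ratio of the σ IC50 to the 5-HT1A IC50. For σ, a P2 membrane fraction was prepared from whole male guinea pig brain without cerebellum in 50 mM Tris-HCl pH 7.4. [3H]DTG was 0.90 nM final, incubated 90 min at 25 °C, then filtered and counted. IC50 values came from 7–9 concentrations in triplicate (EBDA).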

One may read the IC50 as the concentration that inhibits the measured activity by half. As for `COc1ccc2c(c1)C(NCCN1CCN(c3ccccc3OC)CC1)CCC2` (stereo not given), the figures for the IC50 (on D(2) dopamine receptor [1]; in assay [2]; in assay [4]) were 1200 nM, 40.3 nM and 1960 nM, respectively. Further, the results for the Selectivity in assay [3] and in [5] were 49 and 30, respectively.

Turning to `COc1ccccc1N1CCN(CCNC2CCCc3c(OC)cccc32)CC1` (stereo not given), the Selectivity in [6] was 88; in assay [8] it was 21; in the assay filed under Cavia porcellus, 22. The IC50 is 7.01 nM in assay [2], 3340 nM in assay [7], 149 nM in [4] and 618 nM at D(2) dopamine receptor [9].

For `COc1ccccc1N1CCN(CC/C=C2\CCCc3ccccc32)CC1`, the Selectivity was found to be 6.9 in [6], 2 in [8] and 30 in the assay filed under Cavia porcellus. For the same compound, the IC50 in assay [2] is 1.84 nM; in assay [7], 147 nM; in [4], 3.6 nM; on D(2) dopamine receptor [9] it was 12.7 nM.

`COc1ccc2c(c1)C(CCCN1CCN(c3ccccn3)CC1)=CCC2`: the Selectivity in assay [6] was found to be 12; in [8] it was 2.4; in the assay listed under Cavia porcellus it was 3.9. The 50% inhibitory concentration (IC50) was found to be 63.6 nM in assay [2], 146 nM in assay [7], 152 nM in assay [4] and 778 nM on D(2) dopamine receptor [9].

For the compound `COc1ccc2c(c1)C(CCCN1CCN(c3ccccn3)CC1)CCC2` (stereo not given), the Selectivity amounted to 97 in [6], 77 in assay [8] and 37 in the assay filed under Cavia porcellus. The IC50 in assay [2] was found to be 3.38 nM; in assay [7] it was 288 nM; in assay [4], 261 nM; on D(2) dopamine receptor [9], 328 nM.

On to `COc1ccccc1N1CCN(CC/C=C2\CCCc3c(OC)cccc32)CC1`, for which the Selectivity worked out at 22 in [6], 12 in [8] and 100 in the assay filed under Cavia porcellus. Besides, the IC50 in assay [2] was determined as 0.52 nM; in [7] it was 667 nM; in assay [4] it was 6 nM; on D(2) dopamine receptor [9], 11.3 nM.
